The values that follow come from ChEMBL document CHEMBL1255219, “Discovery of a β-d-2'-deoxy-2'-α-fluoro-2'-β-C-methyluridine nucleotide prodrug (PSI-7977) for the treatment of hepatitis C virus” (J Med Chem, 2010).

Data set [1] deals with Hepatitis C virus NS5B S96T/N142T mutant. The experiment in a line: Antiviral activity against HCV expressing NS5B polymerase S96T/N142T mutation infected in human ET-lunet cells.
Data set [2] relates to CCRF-CEM. The experiment in a line: Cytotoxicity against human CEM cells assessed as inhibition of mitochondrial DNA up to 100 uM. It counts as cell-based. In outline:
(§1)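 CEM or HepG2 cells at 1 × 10^4 per well, compound serially diluted from 100 μM, 14 days at 37 °C, 5% CO2. Medium with compound renewed on days 7 and 11. Total DNA extracted; mitochondrial COXII DNA and rDNA measured by multiplex quantitative PCR. ΔCt converted to log reduction, inhibition relative to untreated cells, and the 90% inhibitory concentration reported.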

Data set [3] relates to Hepatitis C virus. The experiment in a line: Antiviral activity against HCV expressing NS5B polymerase S282T mutation infected in clone A cells. It counts as functional, Hepacivirus hominis. The procedure, abridged:
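Replicon cells seeded at 1500 (clone A) or 3000 (ET-lunet) per well. Serially diluted compound added in medium without G418, 4 days at 37 °C, 5% CO2. HCV RNA measured by real-time RT-PCR as ΔCt versus no-drug control. EC90 calculated; fold change of S282T mutant versus wild-type replicon EC90. At least three independent experiments.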

Data set [4] relates to Hepatitis C virus. The experiment in a line: Antiviral activity against HCV infected in human ET-lunet cells. It counts as functional, Hepacivirus hominis. In outline:
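ET-lunet replicon cells seeded at 3000 cells/well. Compounds serially diluted in culture medium without G418 and added to cells, which were incubated 4 days at 37 °C in 5% CO2. HCV RNA replication measured by quantitative real-time RT-PCR as ΔCt against the mean no-drug control threshold cycle. EC90, the concentration giving 90% inhibition, was calculated.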

Data set [5] deals with Hepatitis C virus. The experiment in a line: Antiviral activity against HCV infected in human clone A cells. It counts as functional, Hepacivirus hominis. The procedure, abridged: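 Clone A replicon cells seeded at 1500 cells/well. Compounds serially diluted in G418-free culture medium and added, then incubated 4 days at 37 °C in 5% CO2. HCV RNA quantified by real-time RT-PCR as ΔCt relative to the mean no-drug control.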

The test system of data set [6] is CCRF-CEM. The experiment in a line: Cytotoxicity against human CEM cells assessed as inhibition of ribosomal DNA up to 100 uM. It counts as cell-based. In outline: as §1
The nature of data set [7]: Cytotoxicity against human HepG2 cells assessed as inhibition of mitochondrial DNA. It is filed as cell-based. The procedure, abridged:
as §1

The nature of data set [8]: Cytotoxicity against human HepG2 cells assessed as inhibition of ribosomal DNA. It counts as cell-based. In outline: as §1

Broadly, the EC90 is the point of the concentration-response curve where the effect stands at 90%. Read a high EC90 as weaker potency. Take `CC(C)OC(=O)[C@H](C)N[P@@](=O)(OC[C@H]1O[C@@H](n2ccc(=O)[nH]c2=O)[C@](C)(F)[C@@H]1O)Oc1ccccc1`: the concentration for an effect of 90% (EC90) in data set [1] was 1300 nM; in the data set with Hepatitis C virus [3], greater than 100 µM; with Hepatitis C virus [4], 3300 nM; with Hepatitis C virus [5] (Hepatitis C virus), 7.5 µM. Further, the Activity entry in the data set with CCRF-CEM [2] and in the data set with CCRF-CEM [6] was “Non-toxic” in each case.

`CC(C)OC(=O)[C@H](C)N[P@](=O)(OC[C@H]1O[C@@H](n2ccc(=O)[nH]c2=O)[C@](C)(F)[C@@H]1O)Oc1ccccc1` [SOFOSBUVIR]: the EC90 in data set [1] is 110 nM; with Hepatitis C virus [3], 7.8 µM; in the data set with Hepatitis C virus [4], 230 nM; in the data set on Hepatitis C virus [5], 0.42 µM. The Activity result in the data set with CCRF-CEM [2] and in the data set with CCRF-CEM [6] was “Non-toxic” each time. The results for the CC90 in data set [7] and in data set [8] were 72.1 µM and 68.6 µM, respectively.
